Source: PubChem BioAssay
Compounds with a hit are over-represented: about 2.3% of the library has one in this group of screens.
XiGFP reactiv – reactivates the inactive X chromosome in mouse fibroblasts; XiGFP mouse fibroblasts, % GFP-positive cells imaging, 3 d; cells co-treated with 5-aza-dC sensitizer; scaled so ellipticine positive control = 100%; activation, % at 7.58 µM; 0.055% of 360,000 active;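 active = mean normalized replicate activation at least 10% and every replicate at or above 10%; inconclusive = only one of the two criteria met; inactive = mean below 10% and not all replicates reach 10%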;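 also: 0% = median of on-plate neutral control wells and 100% = ellipticine 6 µM median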
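Assay system – SV40-immortalized XiGFP fibroblast cells, line 68-5-11 · Buffer or medium – DMEM supplemented with 5-aza-dC as sensitizing agent · Dosing – one concentration, pinned · Benchmarks – positive control ellipticine, 6 µM final · Times – 3 days compound exposure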
FN deposition inh – fibronectin deposition inhibition; AH1F fibroblasts, Alexa488-fibronectin deposition fluorescence, overnight; inhibition, % at 12.6 µM; 0.086% of 350,000 active; AID 743247;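 active = mean inhibition across replicates of 30% or more, regardless of how many single replicates reach that level; inconclusive = mean under 30% yet at least half of replicates reach 30%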;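 also: positive control wells lacked labelled fibronectin entirely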
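Schedule: 1 h cell adhesion before compound, then overnight fibronectin incubation; test system: AH1F fibroblast monolayer depositing Alexa488-labelled fibronectin into matrix; quantity: 10000 AH1F cells per well; probe or stimulus: fluorescent fibronectin at 24 nM final; signal: fluorescence, ex 485 nm, em 525 nm; evaluation: percent inhibition as loss of matrix-bound fibronectin fluorescence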
TWEAK Fn14 block – blocks TWEAK-Fn14 interaction in a reporter cell assay. inhibition, % at 10 µM. 2% of 360,000 active. TWEAK-stimulated Fn14 reporter cells, luciferase luminescence, 8 h; in the data active = inhibition above about 50%
LGR2 inh – Drosophila LGR2 receptor signaling inhibition. HEK293 LGR2, CRE-luciferase, bursicon-stimulated, 4 h. 0.35% of 380,000 active. inhibition, % at 9.99 µM;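 active = drop in luminescence signal, shown as inhibition above about 50% in the replicate tests, limit read from the data, passing the limit was not always enough; inconclusive = probably only some replicates passing the limit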;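 also: agonist challenge used bursicon conditioned medium at about half maximal strength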
TROY signal inh – blocks TROY-dependent signaling in reporter cells; Q293 LMP1-TROYcd NF-kB luciferase reporter, 4 h; inhibition, % at 10 µM; 0.98% of 360,000 active;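 active = compounds whose plate-normalised and pattern-corrected inhibition of the luciferase reporter signal at the single screening dose is 50% or more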
EWS-Fli inh – inhibitors of EWS/Fli oncoprotein transcriptional activity. A673 NR0B1-luciferase reporter, viability-normalised. inhibition, % at 12.6 µM. 0.67% of 350,000 active;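 active = mean inhibition of at least 50% after viability correction, with every replicate also passing that limit; inconclusive = mean reaches 50% but only one of two replicates passes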;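 also: firefly luciferase signal divided by Alamar Blue viability fluorescence both relative to DMSO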
The depositor's hits bear a star; ? = inconclusive; / = no result given.

SMILES	XiGFP reactiv	FN deposition inh	TWEAK Fn14 block	LGR2 inh	TROY signal inh	EWS-Fli inh
C[C@@H]1CCCCO[C@@H](CN(C)CC2CCCCC2)[C@@H](C)CN([C@@H](C)CO)C(=O)c2cc(NC(=O)Nc3ccc(C(F)(F)F)cc3)ccc2O1	0	-2	/	/	/	65*
Cc1nc(-c2ccc(C(=O)Nc3ccccc3F)cc2)cs1	1	-7	90*	83*	66*	61*
CCCCCCc1cc2cc(S(=O)(=O)c3ccc(C)cc3)c(=O)oc2cc1O	0	2	1	3	51*	12
O=C(NCCn1cc(SCc2ccccc2)c2ccccc21)c1c(F)cccc1F	0	0	50*	2	22	-13
Cc1c(/C(O)=C2\C(=O)C(=O)N(CCCN(C)C)C2c2ccccc2)cnn1-c1ccccc1 (stereo unspecified)	0	13	82*	-5	86*	-1
COC(=O)c1ccc(CCc2cc(O)ccc2O)cc1	/	/	87*	/	4	/
CCCc1cn(CC[C@@H]2CC[C@@H](NC(=O)C3CCC3)[C@@H](CO)O2)nn1	-1	/	/	-10	/	-5
COc1ccc2c3c([nH]c2c1)[C@@H](CO)N(Cc1ccc(Cl)cc1)CC31CN(Cc2ccccc2)C1	0	/	/	/	/	/
COc1ccc(-n2c(CCC(=O)O)ccc2-c2ccc(F)cc2)c(OC)c1	0	-7	30	-17	51*	12
C[C@H]1CN([C@@H](C)CO)C(=O)CCCn2nncc2CO[C@H]1CN(C)Cc1ccc2c(c1)OCCN2C	0	-10	/	-16	/	-2
O=Nc1c2cc(-c3ccccc3)[nH]nc-2c2ccccc12	0	-1	80*	?	71*	63*
Cc1ccccc1NC1=C/C(=N\S(=O)(=O)c2cccs2)c2ccccc2C1=O	/	52*	102*	/	67*	/
CCOc1ccc(OCC(=O)Nc2cccc(S(=O)(=O)NC3=NCCC3)c2)cc1	0	-7	-11	18	-20	-7
C[C@@H]1CN([C@H](C)CO)C(=O)c2cc(NC(=O)Nc3ccc(F)cc3)ccc2O[C@@H](C)CCCCO[C@H]1CN(C)Cc1ccc(C(F)(F)F)cc1	0	-18	/	-13	/	70*
CN(C)CC(=O)N1[C@@H](C#N)[C@H](c2ccc(-c3ccccc3F)cc2)[C@@H]1CO	0	-2	/	-3	/	-6
O=C(NCc1ccc(F)cc1)c1cccc2c1C(=O)c1ccc(N3CCC(Cc4ccccc4)CC3)cc1S2(=O)=O	0	-8	5	6	1	12
O=C(N/N=C/c1ccccc1)C(=O)N/N=C/c1ccccc1	0	-10	1	-1	10	0
CC(C)(C)NS(=O)(=O)c1ccc2[nH]c3c(c2c1)CCCCC3	0	4	21	-4	5	-18
C=CCNC(=O)c1oc2ccc(S(=O)(=O)N3CCC4(CC3)OCCO4)cc2c1C	0	3	-8	-22	4	/
Cc1ccc(C(=O)c2c(C)oc3c2C(=O)C(=O)c2ccccc2-3)cc1	/	/	54*	/	29	/
CC(C)NC(=O)N(C)C[C@@H]1OCCCC[C@H](C)Oc2ccc(NC(=O)c3ccccc3)cc2C(=O)N([C@H](C)CO)C[C@H]1C	2	/	/	1	/	/
COc1ccc(Cl)c2sc(N(CCN(C)C)C(=O)CCS(=O)(=O)c3ccc(C)cc3)nc12	0	-4	-3	0	-51	9
C[C@H](CO)N1C[C@H](C)[C@@H](CN(C)C)Oc2ccc(NC(=O)Cn3cnnn3)cc2C1=O	-1	/	/	21	/	-9
Cc1ccc(S(=O)(=O)c2cc3ccccc3oc2=Nc2ccc3c(c2)OCCO3)cc1	0	-6	81*	0	13	/
C[C@@H]1CN([C@H](C)CO)C(=O)c2cccc(NC(=O)CCCCCC(=O)Nc3ccccc3N)c2O[C@@H]1CN(C)Cc1ccc(Oc2ccccc2)cc1	0	/	/	-31	/	16
SMILES	XiGFP reactiv	FN deposition inh	TWEAK Fn14 block	LGR2 inh	TROY signal inh	EWS-Fli inh
Cc1ncoc1C(=O)Nc1ccc2c(c1)OCCO2	/	/	73*	/	42	/
c1ccc(-c2nc(-c3ccncc3)no2)cc1	/	/	-4	-37	-44	/
COc1cccc(-c2ccc3ncnc(NCc4cccnc4)c3c2)c1	0	15	74*	12	45	11
C[C@H]1CN(C)C(=O)c2cc(NS(C)(=O)=O)ccc2O[C@H]1CN(C)C	0	7	/	/	/	/
CCCCN(CCCC)S(=O)(=O)c1ccc(NC(=O)Cc2cccs2)cc1	/	/	6	/	51*	27
CN(C)CCCNC(=O)C[C@@H]1CC[C@H](NS(=O)(=O)c2ccc(F)cc2)[C@H](CO)O1	0	/	/	-11	/	-4
Cc1noc(NS(=O)(=O)c2ccc(N/C=C/C(=O)c3ccc(F)cc3)cc2)c1C	0	1	57*	7	10	-37
Cc1csc(NC(=O)Cc2ccc(F)cc2)n1	0	-2	-8	-35	-52	-75
Cc1onc(-c2ccccc2Cl)c1C(=O)Nc1ccc(CN2CCCC2)cc1	/	/	33	/	/	/
CCCN(C)C[C@H]1OCCCC[C@@H](C)Oc2ccc(NC(=O)CCC(F)(F)F)cc2C(=O)N([C@H](C)CO)C[C@@H]1C	0	/	/	-33	/	-2
Cc1c(/C=N/NC(=O)CNc2ccccc2)c2ccccn2c1C(=O)c1ccncc1	0	1	62*	7	21	10
Cc1ccc(/C=N/NC(=O)CSc2nc3ccccc3[nH]2)o1	0	2	11	-14	-9	-14
COc1ccccc1NS(=O)(=O)c1cccc(NC(=O)Nc2cccc(Cl)c2)c1	0	-2	81*	28	51*	/
Cc1csc(=O)n1CCC(=O)OCC(=O)c1c(N)n(CC(C)C)c(=O)n(C)c1=O	-1	-6	20	-4	8	8
O=C(Nc1ccc(N2CCN(C(=O)c3ccco3)CC2)c(Cl)c1)c1cccs1	/	/	108*	/	35	/
Cn1ncc2c(N3CCN(c4ccc(Cl)c(Cl)c4)CC3)ncnc21	0	-10	85*	-2	24	14
CC(=O)C1=C(c2ccc(Br)cc2)C(=O)c2ccccc2C1=O	0	39*	103*	99*	57*	/
COc1cc(Cl)nn(-c2ccccc2)c1=O	0	2	8	-9	-2	/
CC(NS(=O)(=O)c1ccc(Br)cc1)C(=O)NCCc1ccccc1 (stereo unspecified)	0	-6	-2	5	57*	/
CNc1ccccc1C(C)(C)c1cc(-c2ccc(F)cc2)no1	0	4	54*	11	31	/
COc1cc(NS(C)(=O)=O)c(OC)cc1NC(=O)c1ccccc1	/	0	57*	/	-14	/
